In ChEMBL document CHEMBL1135860 (Bioorg Med Chem Lett, 2002):

Tests used:
[1] = target: T1, 5-hydroxytryptamine receptor 7 (Homo sapiens, UniProt P34969); assay: Inhibition (at 1 uM) of radioligand [3H]LSD binding to human 5-hydroxytryptamine 7 receptor on HEK293 cells; type: cell-based
Method in brief: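 Human 5-HT7 binding was run with membranes from HEK293 cells expressing the receptor, incubated with 3H-LSD. Clozapine was the standard. Displacement of radioligand was recorded as percent inhibition at 1 µM.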

[2] = target: T1, 5-hydroxytryptamine receptor 7; assay: Binding affinity towards human 5-hydroxytryptamine 7 receptor on HEK293 cells using radioligand [3H]LSD; type: cell-based
Method in brief: (§1)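 Competition binding at human 5-HT7 receptor: membranes prepared from HEK293 cells expressing the receptor were incubated with 3H-LSD and a range of test concentrations. Clozapine was the reference standard. Ki values in nM were determined.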

[3] = target: T2, D(4) dopamine receptor (Homo sapiens) (UniProt P21917); assay: Percent inhibition (at 1 uM) against Dopamine receptor D4
T2 sequence (whole entry): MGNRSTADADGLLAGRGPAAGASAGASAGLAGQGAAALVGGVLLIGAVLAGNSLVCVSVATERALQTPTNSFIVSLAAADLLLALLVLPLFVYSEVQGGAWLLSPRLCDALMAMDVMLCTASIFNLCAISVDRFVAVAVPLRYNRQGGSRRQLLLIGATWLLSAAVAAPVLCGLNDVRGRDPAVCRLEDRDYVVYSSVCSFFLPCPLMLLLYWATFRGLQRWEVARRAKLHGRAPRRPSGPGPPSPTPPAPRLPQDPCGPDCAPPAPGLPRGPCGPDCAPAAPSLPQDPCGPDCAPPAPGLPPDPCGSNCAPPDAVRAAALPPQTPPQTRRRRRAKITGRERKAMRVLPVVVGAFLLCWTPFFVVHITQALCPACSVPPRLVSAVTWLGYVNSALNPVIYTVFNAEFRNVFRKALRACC

[4] = target: 5-hydroxytryptamine receptor 6 (Homo sapiens, UniProt P50406); assay: Compound was tested for its binding affinity towards 5-hydroxytryptamine 6 receptor
[5] = target: 5-hydroxytryptamine receptor 1B (Homo sapiens) (UniProt P28222); assay: Percent inhibition (at 1 uM) against 5-hydroxytryptamine 1B receptor
[6] = target: 5-hydroxytryptamine receptor 2A (Homo sapiens) (UniProt P28223); assay: Percent inhibition (at 1 uM) against 5-hydroxytryptamine 2A receptor
[7] = target: T3, 5-hydroxytryptamine receptor 2C (Homo sapiens) (UniProt P28335); assay: Percent inhibition (at 1 uM) against 5-hydroxytryptamine 2C receptor
T3 sequence (whole entry): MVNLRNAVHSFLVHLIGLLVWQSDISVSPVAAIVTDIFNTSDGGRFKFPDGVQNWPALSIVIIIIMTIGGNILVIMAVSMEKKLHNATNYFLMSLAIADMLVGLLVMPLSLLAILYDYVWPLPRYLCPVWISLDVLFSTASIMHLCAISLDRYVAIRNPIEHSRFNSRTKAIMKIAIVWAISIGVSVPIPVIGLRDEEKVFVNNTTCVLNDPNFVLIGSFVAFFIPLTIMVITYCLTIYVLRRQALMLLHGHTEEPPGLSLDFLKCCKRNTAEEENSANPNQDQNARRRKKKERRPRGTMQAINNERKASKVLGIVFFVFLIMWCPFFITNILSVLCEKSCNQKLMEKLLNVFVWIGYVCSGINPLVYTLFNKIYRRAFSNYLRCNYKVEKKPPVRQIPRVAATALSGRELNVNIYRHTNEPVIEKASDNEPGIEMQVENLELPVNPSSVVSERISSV

[8] = target: D(1B) dopamine receptor (Homo sapiens) (UniProt P21918); assay: Percent inhibition (at 1 uM) against dopamine D5 receptor
[9] = target: D(1A) dopamine receptor (Homo sapiens) (UniProt P21728); assay: Percent inhibition (at 1 uM) against Dopamine receptor D1
[10] = target: Muscarinic acetylcholine receptors; M1 & M2 (Homo sapiens) (UniProt P11229+P08172); assay: Percent inhibition (at 1 uM) against Muscarinic acetylcholine receptor M1- Muscarinic acetylcholine receptor M2; type: protein assay
[11] = target: D(2) dopamine receptor (Homo sapiens) (UniProt P14416); assay: Percent inhibition (at 1 uM) against Dopamine receptor D2
[12] = target: T4, 5-hydroxytryptamine receptor 1F (Homo sapiens) (UniProt P30939); assay: Percent inhibition (at 1 uM) against 5-hydroxytryptamine 1F receptor
T4 sequence (whole entry): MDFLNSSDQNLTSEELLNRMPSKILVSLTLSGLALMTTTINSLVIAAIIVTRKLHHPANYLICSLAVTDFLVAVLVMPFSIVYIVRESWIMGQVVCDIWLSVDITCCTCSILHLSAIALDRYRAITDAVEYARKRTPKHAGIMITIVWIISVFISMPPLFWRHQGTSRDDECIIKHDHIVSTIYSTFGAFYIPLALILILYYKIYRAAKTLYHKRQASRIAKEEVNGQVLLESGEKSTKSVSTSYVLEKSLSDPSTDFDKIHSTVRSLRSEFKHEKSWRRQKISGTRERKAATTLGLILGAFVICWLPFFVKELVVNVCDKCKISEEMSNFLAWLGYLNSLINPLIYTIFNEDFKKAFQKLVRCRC

[13] = target: D(3) dopamine receptor (Homo sapiens) (UniProt P35462); assay: Percent inhibition (at 1 uM) against Dopamine receptor D3
[14] = target: T5, 5-hydroxytryptamine receptor 1A (Homo sapiens) (UniProt P08908); assay: Percent inhibition (at 1 uM) against 5-hydroxytryptamine 1A receptor
T5 sequence (whole entry): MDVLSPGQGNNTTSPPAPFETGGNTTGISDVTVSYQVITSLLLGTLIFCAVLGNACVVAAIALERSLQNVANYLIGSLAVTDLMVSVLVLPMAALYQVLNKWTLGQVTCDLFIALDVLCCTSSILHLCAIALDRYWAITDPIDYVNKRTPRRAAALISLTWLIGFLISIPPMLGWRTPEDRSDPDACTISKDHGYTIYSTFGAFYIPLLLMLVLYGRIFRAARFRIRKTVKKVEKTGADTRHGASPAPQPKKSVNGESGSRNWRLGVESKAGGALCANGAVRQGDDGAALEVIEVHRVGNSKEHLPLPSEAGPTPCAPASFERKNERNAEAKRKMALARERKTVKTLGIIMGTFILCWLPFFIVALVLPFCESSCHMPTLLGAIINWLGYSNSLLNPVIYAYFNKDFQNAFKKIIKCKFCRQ

[15] = target: 5-hydroxytryptamine receptor 1D (Homo sapiens) (UniProt P28221); assay: Percent inhibition (at 1 uM) against 5-hydroxytryptamine 1D receptor
[16] = target: T1, 5-hydroxytryptamine receptor 7; assay: Compound was tested for its binding affinity towards human 5-hydroxytryptamine 7 receptor from HEK293 cells using radioligand [3H]LSD; type: cell-based; method in brief: as §1

T1 sequence (P34969 whole entry): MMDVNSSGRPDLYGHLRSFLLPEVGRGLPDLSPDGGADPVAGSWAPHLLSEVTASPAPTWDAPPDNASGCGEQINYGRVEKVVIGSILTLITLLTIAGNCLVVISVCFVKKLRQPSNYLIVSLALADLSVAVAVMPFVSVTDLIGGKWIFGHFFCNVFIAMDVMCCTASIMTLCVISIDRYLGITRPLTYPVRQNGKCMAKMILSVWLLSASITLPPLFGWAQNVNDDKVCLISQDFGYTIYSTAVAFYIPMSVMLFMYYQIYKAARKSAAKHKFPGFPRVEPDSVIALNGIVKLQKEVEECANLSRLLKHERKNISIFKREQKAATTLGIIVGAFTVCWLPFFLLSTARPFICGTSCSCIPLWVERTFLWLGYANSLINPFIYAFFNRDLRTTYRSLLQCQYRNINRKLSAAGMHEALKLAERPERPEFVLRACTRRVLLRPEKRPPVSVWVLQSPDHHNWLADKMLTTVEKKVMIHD
Chain of D(3) dopamine receptor (Homo sapiens) (P35462 whole entry): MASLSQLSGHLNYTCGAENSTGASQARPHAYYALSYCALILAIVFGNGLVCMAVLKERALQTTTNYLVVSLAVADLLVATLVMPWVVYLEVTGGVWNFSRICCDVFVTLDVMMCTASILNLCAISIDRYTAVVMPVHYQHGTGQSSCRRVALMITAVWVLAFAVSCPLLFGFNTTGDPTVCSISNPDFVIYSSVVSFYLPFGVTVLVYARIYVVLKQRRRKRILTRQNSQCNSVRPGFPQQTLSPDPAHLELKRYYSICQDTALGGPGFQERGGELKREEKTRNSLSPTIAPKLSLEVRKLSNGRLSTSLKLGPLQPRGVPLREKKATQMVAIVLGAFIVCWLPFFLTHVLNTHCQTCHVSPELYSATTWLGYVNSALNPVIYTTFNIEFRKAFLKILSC
Chain of D(1B) dopamine receptor (Homo sapiens) (P21918 whole entry): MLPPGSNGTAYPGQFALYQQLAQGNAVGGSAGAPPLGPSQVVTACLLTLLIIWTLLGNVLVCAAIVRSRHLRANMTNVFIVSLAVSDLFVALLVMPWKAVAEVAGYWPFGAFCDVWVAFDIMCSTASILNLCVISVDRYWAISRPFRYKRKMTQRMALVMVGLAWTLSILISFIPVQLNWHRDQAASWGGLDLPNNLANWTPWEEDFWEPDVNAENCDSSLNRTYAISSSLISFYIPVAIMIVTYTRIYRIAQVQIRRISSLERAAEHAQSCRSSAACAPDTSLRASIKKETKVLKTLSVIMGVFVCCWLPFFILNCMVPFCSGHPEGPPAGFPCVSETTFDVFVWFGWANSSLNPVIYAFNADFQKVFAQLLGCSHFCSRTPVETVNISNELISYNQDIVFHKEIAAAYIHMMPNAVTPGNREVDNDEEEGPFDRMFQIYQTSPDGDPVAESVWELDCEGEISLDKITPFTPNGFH
Chain of 5-hydroxytryptamine receptor 1B (Homo sapiens) (P28222 whole entry): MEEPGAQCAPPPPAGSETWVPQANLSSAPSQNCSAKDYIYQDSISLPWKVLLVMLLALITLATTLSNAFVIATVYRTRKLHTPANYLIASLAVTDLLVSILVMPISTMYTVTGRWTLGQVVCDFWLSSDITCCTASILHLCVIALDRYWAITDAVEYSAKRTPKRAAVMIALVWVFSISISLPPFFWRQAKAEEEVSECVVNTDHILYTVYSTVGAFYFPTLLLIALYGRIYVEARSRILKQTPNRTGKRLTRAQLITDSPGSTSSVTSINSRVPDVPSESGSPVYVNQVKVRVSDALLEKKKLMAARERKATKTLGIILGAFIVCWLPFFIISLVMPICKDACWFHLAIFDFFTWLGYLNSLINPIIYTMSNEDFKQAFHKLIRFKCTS
Chain of 5-hydroxytryptamine receptor 1D (Homo sapiens) (P28221 whole entry): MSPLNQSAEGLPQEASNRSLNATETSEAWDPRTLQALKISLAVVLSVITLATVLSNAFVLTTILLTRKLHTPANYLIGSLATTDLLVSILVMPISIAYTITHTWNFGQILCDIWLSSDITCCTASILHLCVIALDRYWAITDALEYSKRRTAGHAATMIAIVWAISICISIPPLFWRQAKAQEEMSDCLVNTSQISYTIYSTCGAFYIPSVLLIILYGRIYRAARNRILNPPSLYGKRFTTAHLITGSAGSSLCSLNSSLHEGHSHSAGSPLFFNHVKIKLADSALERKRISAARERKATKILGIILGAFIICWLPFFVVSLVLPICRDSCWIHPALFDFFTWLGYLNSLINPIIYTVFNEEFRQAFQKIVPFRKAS
Chain of 5-hydroxytryptamine receptor 2A (Homo sapiens) (P28223 whole entry): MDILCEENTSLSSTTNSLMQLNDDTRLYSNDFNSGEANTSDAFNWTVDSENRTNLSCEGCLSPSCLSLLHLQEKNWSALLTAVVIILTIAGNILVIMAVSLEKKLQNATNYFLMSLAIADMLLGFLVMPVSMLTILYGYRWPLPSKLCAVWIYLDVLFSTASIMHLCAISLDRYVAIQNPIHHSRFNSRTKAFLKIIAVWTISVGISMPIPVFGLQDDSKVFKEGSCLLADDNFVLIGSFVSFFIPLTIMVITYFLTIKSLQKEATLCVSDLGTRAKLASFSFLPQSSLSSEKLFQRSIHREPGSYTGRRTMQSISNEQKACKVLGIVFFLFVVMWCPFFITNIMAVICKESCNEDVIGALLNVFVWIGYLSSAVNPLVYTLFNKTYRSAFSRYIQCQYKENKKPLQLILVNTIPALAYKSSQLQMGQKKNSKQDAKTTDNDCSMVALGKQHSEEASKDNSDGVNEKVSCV
Chain of 5-hydroxytryptamine receptor 6 (P50406 whole entry): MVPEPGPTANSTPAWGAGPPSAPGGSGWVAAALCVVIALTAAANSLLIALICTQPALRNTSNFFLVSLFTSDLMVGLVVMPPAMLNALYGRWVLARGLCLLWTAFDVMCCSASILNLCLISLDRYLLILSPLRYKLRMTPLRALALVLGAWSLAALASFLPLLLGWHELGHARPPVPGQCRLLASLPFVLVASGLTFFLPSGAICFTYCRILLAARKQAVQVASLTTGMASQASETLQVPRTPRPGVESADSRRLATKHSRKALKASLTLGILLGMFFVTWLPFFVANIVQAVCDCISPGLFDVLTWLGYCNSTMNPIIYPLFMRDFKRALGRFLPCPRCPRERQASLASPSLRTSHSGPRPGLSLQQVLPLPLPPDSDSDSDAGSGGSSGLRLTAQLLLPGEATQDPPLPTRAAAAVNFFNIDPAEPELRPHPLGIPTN
Chain of D(1A) dopamine receptor (Homo sapiens) (P21728 whole entry): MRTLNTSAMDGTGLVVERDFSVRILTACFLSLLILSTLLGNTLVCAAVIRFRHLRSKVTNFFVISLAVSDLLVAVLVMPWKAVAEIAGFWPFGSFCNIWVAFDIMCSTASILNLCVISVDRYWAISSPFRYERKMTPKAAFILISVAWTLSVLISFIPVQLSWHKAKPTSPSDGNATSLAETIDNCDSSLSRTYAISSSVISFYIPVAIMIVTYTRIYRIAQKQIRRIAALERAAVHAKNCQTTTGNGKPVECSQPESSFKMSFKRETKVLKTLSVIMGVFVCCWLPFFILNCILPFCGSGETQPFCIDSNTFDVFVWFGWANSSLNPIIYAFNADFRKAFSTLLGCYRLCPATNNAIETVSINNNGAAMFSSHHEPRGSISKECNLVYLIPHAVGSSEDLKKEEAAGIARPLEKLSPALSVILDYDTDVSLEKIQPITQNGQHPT
Chain of D(2) dopamine receptor (Homo sapiens) (P14416 whole entry): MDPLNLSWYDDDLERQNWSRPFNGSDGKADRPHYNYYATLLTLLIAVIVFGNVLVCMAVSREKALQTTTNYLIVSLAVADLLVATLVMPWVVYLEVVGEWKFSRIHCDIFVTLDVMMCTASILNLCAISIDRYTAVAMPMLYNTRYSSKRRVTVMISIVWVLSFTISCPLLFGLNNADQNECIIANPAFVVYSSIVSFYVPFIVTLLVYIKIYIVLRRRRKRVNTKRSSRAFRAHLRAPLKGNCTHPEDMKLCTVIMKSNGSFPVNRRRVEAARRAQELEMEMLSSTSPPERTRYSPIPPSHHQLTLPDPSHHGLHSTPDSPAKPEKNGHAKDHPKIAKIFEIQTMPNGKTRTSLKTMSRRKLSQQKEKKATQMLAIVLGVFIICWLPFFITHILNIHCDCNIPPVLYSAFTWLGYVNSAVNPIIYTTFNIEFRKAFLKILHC

SMILES | inhibition [1] [%] | Ki [2] [nM] | further results
Brc1ccc2ccn(CCN3CCNCC3)c2c1 | 61 | – | –
Brc1ccc2ccn(CCN3CCCN4CCCCC4C3)c2c1 (stereo not given) | 99 | 3 | inhibition [3]: 4%; Ki [4]: 4070 nM; inhibition [5]: 0%; inhibition [6]: 20%; inhibition [7]: 26%; inhibition [8]: 17%; inhibition [9]: 2%; inhibition [10]: 35%; inhibition [11]: 15%; inhibition [12]: 0%; inhibition [13]: 27%; inhibition [14]: 1%; inhibition [15]: 0%
Clc1ccc2ccn(CCN3CCCN4CCCCC4C3)c2c1 (stereo not given) | – | 10 | –
Brc1ccc2ccn(CCN3CCCN(C4CCCC4)CC3)c2c1 | 98 | 10 | –
C=C(C)c1ccc2ccn(CCN3CCCN(C)CC3)c2c1 | 72 | 70 | –
CN1CCCN(CCn2ccc3ccc(-c4ccsc4)cc32)CC1 | 68 | 109 | –
Brc1ccc2ccn(CCN3CCCN(C4CC4)CC3)c2c1 | 96 | 16 | –
CC(C)(C)CN1CCCN(CCn2ccc3ccc(Br)cc32)CC1 | 70 | 163 | –
C[C@H](Nc1nc(N)nc(NC[C@H]2C[C@@H]2c2ccc(F)cc2)n1)c1ccccc1 | – | – | IC50 [16]: < 50 nM
CN1CCCN(CCn2ccc3ccc(C(F)(F)F)cc32)CC1 | 89 | 23 | –
Brc1cccc2ccn(CCN3CCN4CCCCC4C3)c12 (stereo not given) | 13 | – | –
Cc1cccc(S(=O)(=O)N(C)[C@H](C)CCN2CCC(C)CC2)c1 [SB-258719] | – | – | Ki ([2]; hek293): 32 nM
CN1CCCN(CCn2ccc3ccc(C(C)(C)O)cc32)CC1 | 6 | – | –
Brc1ccc2ccn(CCN3CCCN(C4CCCCC4)CC3)c2c1 | 96 | 17 | –
CC(C)c1ccc2ccn(CCN3CCCN(C)CC3)c2c1 | 72 | 145 | –
CN1CCCN(CCn2ccc3ccc(OCc4ccccc4)cc32)CC1 | 28 | 182 | –
Cc1cccc(C#N)c1-c1cccc2c1-c1cccc3c1[C@@H](C2)N(C)CC3 | – | 1 | –
CC(C)N1CCCN(CCn2ccc3ccc(Br)cc32)CC1 | 92 | 14 | –
Brc1ccc2ccn(CCN3CCC4CCCCN4CC3)c2c1 (stereo not given) | 71 | – | –
CN1CCCN(CCn2ccc3ccc(C(N)=O)cc32)CC1 | 33 | – | –
CC1CN(CCn2ccc3ccc(Br)cc32)CCN1 (stereo not given) | 52 | – | –
CN1CCCN(CCn2ccc3ccc(Br)cc32)CC1 | 93 | 31 | –
CN1CCCN(CCn2ccc3ccc(N)cc32)CC1 | 0 | – | –
FC(F)(F)c1ccc2ccn(CCN3CCCN4CCCCC4C3)c2c1 (stereo not given) | – | 7 | –
Brc1ccc2ccn(CCN3CCCN(c4ccccc4)CC3)c2c1 | 18 | – | –
Brc1ccc2ccn(CCN3CCN4CCCCC4C3)c2c1 (stereo not given) | 78 | 70 | –
Brc1ccc2ccn(CCN3CCCNCC3)c2c1 | 77 | – | –

Second part, led by results:

inhibition [1] [%] | Ki [2] [nM] | SMILES | further results
60 | 288 | CN1CCCN(CCn2ccc3ccc(F)cc32)CC1 | –
33 | – | CN1CCCN(CCn2ccc3c(Br)cccc32)CC1 | –
18 | – | CN1CCCN(CCn2ccc3cccc(Br)c32)CC1 | –
72 | 139 | CN1CCCN(CCn2ccc3ccc([N+](=O)[O-])cc32)CC1 | –
35 | – | CN1CCCN(CCn2ccc3ccc(-c4cccnc4)cc32)CC1 | –
36 | – | Brc1ccc2ccn(CCN3CCN(C4CCCCC4)CC3)c2c1 | –
66 | 166 | CCc1ccc2ccn(CCN3CCCN(C)CC3)c2c1 | –
50 | 1570 | COc1ccc2ccn(CCN3CCCN(C)CC3)c2c1 | –
95 | 37 | CC(C)CN1CCCN(CCn2ccc3ccc(Br)cc32)CC1 | –
79 | 140 | C#Cc1ccc2ccn(CCN3CCCN(C)CC3)c2c1 | –
79 | 109 | C=Cc1ccc2ccn(CCN3CCCN(C)CC3)c2c1 | –
85 | 34 | CN1CCCN(CCn2ccc3ccc(Cl)cc32)CC1 | –
65 | 158 | Brc1ccc2c(ccn2CCN2CCN3CCCCC3C2)c1 (stereo not given) | –
62 | 125 | Cc1ccc2ccn(CCN3CCCN(C)CC3)c2c1 | –
28 | – | CN1CCCN(CCn2ccc3ccc(O)cc32)CC1 | –
95 | 9 | Brc1ccc2ccn(CCN3CCCN(CC4CC4)CC3)c2c1 | –
72 | – | Brc1ccc2ccn(CCN3CCN4CCCC4C3)c2c1 (stereo not given) | –
43 | – | Brc1cccc2c1ccn2CCN1CCN2CCCCC2C1 (stereo not given) | –
65 | 88 | CN1CCCN(CCn2ccc3cc(Br)ccc32)CC1 | –
26 | – | CC1CN(CCn2ccc3ccc(Br)cc32)CC(C)N1 (stereo not given) | –
